Activity calls are given as the source filed them. The calls are words filed in the database; no cut-off is given here.
Legend:
Type in all cases: cell-based
[1] = biological target: T1, Transient receptor potential cation channel subfamily M member 2 (Homo sapiens, UniProt O94759); test: Inhibition of human TRPM2 expressed in HEK293 cells assessed as reduction in H2O2-induced intracellular calcium flux at 30 uM after 30 mins by Fluo3-AM dye based fluorescence imaging assay
[2] = biological target: T1, Transient receptor potential cation channel subfamily M member 2; test: Inhibition of human TRPM2 expressed in HEK293 cells assessed as reduction in ADPR-induced channel currents at 30 uM treated extracellularly after 60 secs by whole cell patch clamp electrophysiology method relative to control
Procedure, shortened: (§1)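 Tetracycline-inducible HEK293 stably expressing human TRPM2 (1 µg/mL tetracycline), whole-cell patch clamp at room temperature. ECS (mM): 145 NaCl, 5.6 KCl, 2 MgCl2, 1.2 CaCl2, 10 HEPES, pH 7.2. ICS contained 500 µM ADPR (pH 7.3). Compound was added to ECS. Held at 0 mV with 500 ms ramps from -100 to 100 mV every 5 s. IC50 came from concentration–response curves; mean ± SEM from at least five cells.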

[3] = biological target: T1, Transient receptor potential cation channel subfamily M member 2; test: Inhibition of human TRPM2 expressed in HEK293 cells assessed as reduction in ADPR-induced channel currents at 3 uM treated extracellularly after 60 secs by whole cell patch clamp electrophysiology method relative to control; procedure, shortened: as §1
[4] = biological target: T1, Transient receptor potential cation channel subfamily M member 2; test: Inhibition of human TRPM2 expressed in HEK293 cells assessed as reduction in ADPR-induced channel currents treated extracellularly after 60 secs by whole cell patch clamp electrophysiology method; procedure, shortened: as §1
[5] = biological target: T2, Transient receptor potential cation channel subfamily M member 8 (Homo sapiens, UniProt Q7Z2W7); test: Inhibition of human TRPM8 expressed in HEK293 cells assessed as reduction in H2O2-induced intracellular calcium flux after 30 mins by Fluo4-AM dye based fluorescence assay
Target sequence in this assay (Q7Z2W7 whole entry): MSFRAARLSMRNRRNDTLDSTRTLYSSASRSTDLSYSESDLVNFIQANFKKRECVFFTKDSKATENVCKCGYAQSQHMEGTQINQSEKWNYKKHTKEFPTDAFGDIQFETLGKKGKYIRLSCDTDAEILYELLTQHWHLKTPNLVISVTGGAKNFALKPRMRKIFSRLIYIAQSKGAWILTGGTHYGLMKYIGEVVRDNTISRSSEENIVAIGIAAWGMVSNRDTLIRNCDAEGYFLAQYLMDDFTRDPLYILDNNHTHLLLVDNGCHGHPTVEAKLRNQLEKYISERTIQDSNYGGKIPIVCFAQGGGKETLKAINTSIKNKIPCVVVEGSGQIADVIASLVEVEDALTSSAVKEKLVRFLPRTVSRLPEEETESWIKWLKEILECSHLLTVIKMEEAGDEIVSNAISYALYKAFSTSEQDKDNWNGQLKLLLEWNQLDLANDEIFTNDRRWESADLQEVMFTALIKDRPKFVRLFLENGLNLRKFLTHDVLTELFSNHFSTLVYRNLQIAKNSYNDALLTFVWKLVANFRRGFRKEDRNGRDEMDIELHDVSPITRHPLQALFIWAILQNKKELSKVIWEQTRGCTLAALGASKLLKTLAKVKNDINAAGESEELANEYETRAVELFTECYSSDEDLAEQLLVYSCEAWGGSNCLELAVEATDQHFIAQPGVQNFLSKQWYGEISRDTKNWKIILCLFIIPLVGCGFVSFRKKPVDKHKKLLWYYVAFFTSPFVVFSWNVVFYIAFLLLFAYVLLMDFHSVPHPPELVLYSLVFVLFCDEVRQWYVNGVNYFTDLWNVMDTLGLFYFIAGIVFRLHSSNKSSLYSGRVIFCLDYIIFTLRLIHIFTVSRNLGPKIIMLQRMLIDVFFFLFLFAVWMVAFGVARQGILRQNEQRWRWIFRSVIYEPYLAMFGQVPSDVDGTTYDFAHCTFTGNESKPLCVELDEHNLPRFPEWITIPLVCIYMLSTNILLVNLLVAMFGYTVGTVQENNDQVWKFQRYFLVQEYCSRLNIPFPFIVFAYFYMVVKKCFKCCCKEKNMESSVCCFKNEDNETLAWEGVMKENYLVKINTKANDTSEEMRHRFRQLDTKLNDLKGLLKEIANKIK

[6] = biological target: T2, Transient receptor potential cation channel subfamily M member 8; test: Inhibition of human TRPM8 expressed in HEK293 cells assessed as reduction in menthol-induced channel currents at 30 uM treated extracellularly after 60 secs by whole cell patch clamp electrophysiology method relative to control
Procedure, shortened: (§2)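 HEK293 were transiently transfected with human TRPM8 (pcDNA4/TO) plus GFP using Lipofectamine 2000 and recorded 24–48 h later by whole-cell patch clamp. TRPM8 was activated by 1 mM menthol in ECS. Compound at 30 µM was placed in ECS or ICS, with 0.1 mM 2-APB as reference inhibitor. Mean peak currents reported as mean ± SEM, n = 5.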
Target sequence in this assay (Q7Z2W7 whole entry, looked up): as the sequence (Q7Z2W7 whole entry) above

[7] = biological target: T2, Transient receptor potential cation channel subfamily M member 8; test: Inhibition of human TRPM8 expressed in HEK293 cells assessed as reduction in menthol-induced channel currents at 30 uM treated intracellularly via pipette after 60 secs by whole cell patch clamp electrophysiology method; procedure, shortened: as §2
Target sequence in this assay (Q7Z2W7 whole entry, looked up): as the sequence (Q7Z2W7 whole entry) above

[8] = system: Transient receptor potential cation channel subfamily M member 2 (Homo sapiens), O94759 [H995A]; test: Inhibition of human TRPM2 H995A mutant expressed in HEK293 cells assessed as reduction in ADPR-induced channel currents at 30 uM treated extracellularly after 50 to 200 secs by whole cell patch clamp electrophysiology method
[9] = biological target: T1, Transient receptor potential cation channel subfamily M member 2; test: Inhibition of human TRPM2 expressed in HEK293 cells assessed as reduction in ADPR-induced channel currents at 30 to 1000 uM treated intracellularly after 60 secs by whole cell patch clamp electrophysiology method
Procedure, shortened: (§3)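 Human TRPM2 in tetracycline-inducible HEK293, recorded by whole-cell patch clamp at room temperature. Compound at 30 µM or 1 mM was added to the pipette ICS together with 500 µM ADPR; the ICS (mM) was 147 NaCl, 1 EGTA, 1 MgCl2, 24 HEPES, pH 7.3. Ramps ran from -100 to 100 mV every 5 s from a 0 mV hold, with leak subtraction from the first three ramps.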

[10] = biological target: T1, Transient receptor potential cation channel subfamily M member 2; test: Inhibition of human TRPM2 expressed in HEK293 cells assessed as reduction in ADPR-induced channel currents at 30 to 1000 uM treated simultaneously after 60 secs by whole cell patch clamp electrophysiology method; procedure, shortened: as §3
[11] = system: Transient receptor potential cation channel subfamily M member 2 (Homo sapiens), O94759 [D964A]; test: Inhibition of human TRPM2 D964A mutant expressed in HEK293 cells assessed as reduction in ADPR-induced channel currents at 30 uM treated extracellularly after 50 to 200 secs by whole cell patch clamp electrophysiology method relative to control
Transient receptor potential cation channel subfamily M member 2 (Homo sapiens), O94759 [D964A], sequence (O94759 whole entry D964A): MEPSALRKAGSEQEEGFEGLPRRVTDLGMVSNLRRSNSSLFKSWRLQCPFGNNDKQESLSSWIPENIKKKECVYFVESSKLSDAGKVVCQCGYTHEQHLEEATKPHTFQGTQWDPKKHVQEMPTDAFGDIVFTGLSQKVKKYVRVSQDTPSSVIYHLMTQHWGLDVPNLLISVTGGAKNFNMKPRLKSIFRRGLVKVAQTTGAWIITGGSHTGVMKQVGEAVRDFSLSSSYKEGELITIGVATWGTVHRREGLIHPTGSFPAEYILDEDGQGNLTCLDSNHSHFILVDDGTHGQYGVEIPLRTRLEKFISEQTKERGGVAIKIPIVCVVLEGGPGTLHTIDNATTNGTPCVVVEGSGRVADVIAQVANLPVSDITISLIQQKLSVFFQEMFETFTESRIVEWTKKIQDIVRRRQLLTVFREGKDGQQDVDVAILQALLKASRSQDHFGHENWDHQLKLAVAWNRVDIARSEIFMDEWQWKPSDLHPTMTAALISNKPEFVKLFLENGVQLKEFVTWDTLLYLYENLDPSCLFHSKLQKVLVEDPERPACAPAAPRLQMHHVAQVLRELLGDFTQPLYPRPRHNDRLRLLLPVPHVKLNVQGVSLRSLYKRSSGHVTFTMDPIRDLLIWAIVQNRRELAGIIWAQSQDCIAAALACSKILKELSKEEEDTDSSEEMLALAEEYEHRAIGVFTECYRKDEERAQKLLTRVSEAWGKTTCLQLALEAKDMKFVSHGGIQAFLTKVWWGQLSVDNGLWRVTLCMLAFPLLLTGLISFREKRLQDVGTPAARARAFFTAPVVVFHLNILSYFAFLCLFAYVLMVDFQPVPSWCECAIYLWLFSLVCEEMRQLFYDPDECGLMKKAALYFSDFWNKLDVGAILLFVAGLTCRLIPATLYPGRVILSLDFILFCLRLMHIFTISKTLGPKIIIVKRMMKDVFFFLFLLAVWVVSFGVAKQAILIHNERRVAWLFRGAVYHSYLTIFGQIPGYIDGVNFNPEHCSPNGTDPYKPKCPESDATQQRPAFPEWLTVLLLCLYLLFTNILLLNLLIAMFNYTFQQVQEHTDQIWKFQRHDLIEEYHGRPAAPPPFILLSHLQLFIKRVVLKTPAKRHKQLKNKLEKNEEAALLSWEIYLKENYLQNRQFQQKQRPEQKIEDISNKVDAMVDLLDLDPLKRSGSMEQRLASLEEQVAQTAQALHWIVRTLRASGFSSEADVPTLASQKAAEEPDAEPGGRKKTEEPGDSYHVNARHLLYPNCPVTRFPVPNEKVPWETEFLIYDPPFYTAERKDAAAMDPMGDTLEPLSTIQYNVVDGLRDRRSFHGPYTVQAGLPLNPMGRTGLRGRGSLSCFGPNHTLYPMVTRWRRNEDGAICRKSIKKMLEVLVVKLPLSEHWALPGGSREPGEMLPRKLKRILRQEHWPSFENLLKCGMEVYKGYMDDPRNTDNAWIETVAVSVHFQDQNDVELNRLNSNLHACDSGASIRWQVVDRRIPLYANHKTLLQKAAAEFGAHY

T1 sequence (O94759 whole entry): as the sequence (O94759 whole entry D964A) above, with A964D counted along it
Transient receptor potential cation channel subfamily M member 2 (Homo sapiens), O94759 [H995A], sequence (O94759 whole entry H995A): as the sequence (O94759 whole entry D964A) above, with A964D, H995A counted along it

| Compound | inhibition [1] | inhibition [2] | other results |
| --- | --- | --- | --- |
| Cc1cccc2c(=O)[nH]c(-c3c[nH]nc3-c3ccccc3)nc12 | – | 21.2% | – |
| Cc1cc(Cl)cc2c1NC(c1cn[nH]c1)NC2=O (stereo not given) | – | 16.9% | – |
| O=C1NC(c2cc(-c3ccccc3)c[nH]2)Nc2ccccc21 (stereo not given) | Active | – | – |
| O=c1[nH]c(-c2c[nH]nc2-c2ccccc2)nc2ncccc12 | Active | – | – |
| O=C1NC(c2c[nH]nc2-c2ccccc2)Nc2c(Br)cc(Br)cc21 (stereo not given) | Active | – | – |
| O=C1NC(c2c[nH]nc2-c2cccc3ccccc23)Nc2c(I)cc(Cl)cc21 (stereo not given) | – | – | inhibition [3]: 19.9% |
| CCCCCc1ccc(/C=C/C(=O)Nc2ccccc2C(=O)O)cc1 | – | 89.1% | IC50 [4]: 0.32 µM; inhibition [3]: 75.9%; IC50 [5]: 3.9 µM |
| O=C1NC(c2c[nH]nc2-c2ccccc2)Nc2c(Br)cccc21 (stereo not given) | Active | – | – |
| Cc1cc(Cl)cc2c1N[C@H](c1c[nH]nc1-c1ccccc1)NC2=O | – | Active | – |
| O=C1NC(c2c[nH]nc2-c2ccccc2)Nc2cccc(Cl)c21 (stereo not given) | Active | – | – |
| Cc1cc(I)cc2c1NC(c1c[nH]nc1-c1ccccc1)NC2=O (stereo not given) | Active | – | – |
| O=C1NC(c2c[nH]nc2-c2ccc([N+](=O)[O-])cc2)Nc2c(I)cc(Cl)cc21 (stereo not given) | – | – | inhibition [3]: 34.9% |
| Cc1cc(Br)cc2c1NC(c1c[nH]nc1-c1ccc([N+](=O)[O-])cc1)NC2=O (stereo not given) | – | – | inhibition [3]: 42.1% |
| Cc1cc(Cl)cc2c1NC(c1c[nH]nc1-c1ccc(-c3ccccc3)cc1)NC2=O (stereo not given) | – | 17% | – |
| Cc1cc(Cl)cc2c1NC(c1c[nH]nc1-c1ccc([N+](=O)[O-])cc1)NC2=O (stereo not given) | – | 90.4% | inhibition [3]: 43.4% |
| Cc1cc(C)c2nc(-c3c[nH]nc3-c3ccccc3)[nH]c(=O)c2c1 | Active | – | – |
| Cc1cc(Cl)cc2c1NC(c1c[nH]nc1-c1cccc3ccccc13)NC2=O (stereo not given) | – | 90.2% | IC50 [4]: 4 µM; inhibition [3]: 50.9%; inhibition [6]: inactive; inhibition [7]: inactive |

| Compound | inhibition [1] | inhibition [2] | other results |
| --- | --- | --- | --- |
| Cc1cc(Cl)cc2c(=O)[nH]c(-c3c[nH]nc3-c3ccccc3)nc12 | Active | – | – |
| Cc1cc(Br)cc2c1NC(c1c[nH]nc1-c1cccc3ccccc13)NC2=O (stereo not given) | – | – | IC50 [4]: 3.7 µM; inhibition [8]: inactive; inhibition [3]: 48.7%; inhibition [6]: inactive; inhibition [7]: inactive |
| O=C1NC(c2c[nH]nc2-c2ccccc2)Nc2ccc(F)cc21 (stereo not given) | – | 34.8% | – |
| O=C1NC(c2c[nH]nc2-c2ccccc2)Nc2ccc(Cl)cc21 (stereo not given) | – | 27.9% | – |
| O=C1NC(c2cncn2Cc2ccc(Cl)cc2)Nc2ccccc21 (stereo not given) | Active | – | – |
| Cc1cc(Br)cc2c1NC(c1c[nH]nc1-c1ccccc1)NC2=O (stereo not given) | – | 92.8% | IC50 [4]: 4.6 µM; inhibition [3]: 50.1%; inhibition [6]: 19%; inhibition [7]: Active |
| Cc1cccc2c1NC(c1c[nH]nc1-c1ccccc1)NC2=O (stereo not given) | – | 39.2% | – |
| O=c1[nH]c(SCc2ccncc2)nc2ccccc12 | Active | – | – |
| O=C1NC(c2c[nH]nc2-c2ccccc2)Nc2c1cccc2[N+](=O)[O-] (stereo not given) | Active | – | – |
| Cc1cc(Cl)cc2c1NC(c1c[nH]nc1-c1ccc(Cl)cc1)NC2=O (stereo not given) | – | 10.3% | – |
| Cc1cc(Cl)cc2c1N[C@@H](c1c[nH]nc1-c1ccccc1)NC2=O | – | Active | – |
| COc1cc(Br)cc2c1NC(c1c[nH]nc1-c1ccccc1)NC2=O (stereo not given) | – | 50.4% | – |
| O=C1NC(c2c[nH]nc2-c2ccccc2)Nc2c(I)cc(Cl)cc21 (stereo not given) | – | 89.4% | inhibition [3]: 39.6% |
| O=C1NC(c2c[nH]nc2-c2ccccc2)Nc2c(Cl)cc(Cl)cc21 (stereo not given) | Active | – | – |
| Nc1ncnc2c1ncn2[C@@H]1O[C@H](COP(=O)(O)O)[C@@H](O)[C@H]1O | – | – | inhibition [4]: Dose-dependent effect; inhibition [8]: inactive; inhibition [11]: Active |
| Cc1cc(F)cc2c1NC(c1c[nH]nc1-c1ccccc1)NC2=O (stereo not given) | – | 42.7% | – |
| O=C1NC(c2c[nH]nc2-c2ccc(Cl)cc2)Nc2ccccc21 (stereo not given) | Active | – | – |

Further lines, with some results ahead:

| inhibition [1] | inhibition [2] | Compound | other results |
| --- | --- | --- | --- |
| Active | – | O=C1NC(c2c[nH]nc2-c2ccccc2)Nc2cc(Br)ccc21 (stereo not given) | – |
| – | 17.9% | Cc1cc(Cl)cc2c1NC(c1c[nH]nc1-c1ccccc1Br)NC2=O (stereo not given) | – |
| Active | – | O=C1NC(c2c[nH]nc2-c2ccccc2)Nc2c(Br)cc(F)cc21 (stereo not given) | – |
| Active | – | Cc1cc(Br)c2c(c1)C(=O)NC(c1c[nH]nc1-c1ccccc1)N2 (stereo not given) | – |
| Active | – | O=C1NC(c2c[nH]nc2-c2ccccc2)Nc2c(I)cc(I)cc21 (stereo not given) | – |
| – | 60.5% | Cc1cc(C)c2c(c1)C(=O)NC(c1c[nH]nc1-c1ccccc1)N2 (stereo not given) | – |
| – | 28.7% | O=c1[nH]c(-c2c[nH]nc2-c2ccccc2)nc2ccccc12 | – |
| Active | – | O=c1[nH]c(-c2c[nH]nc2-c2ccccc2)nc2ccc(Cl)cc12 | – |
| Active | – | Cc1cccc2c1C(=O)NC(c1c[nH]nc1-c1ccccc1)N2 (stereo not given) | – |
| – | 37.2% | O=C1NC(c2c[nH]nc2-c2ccccc2)Nc2c(F)cc(F)cc21 (stereo not given) | – |
| Active | 55 to 68.1% | O=C1NC(c2c[nH]nc2-c2ccccc2)Nc2ccccc21 (stereo not given) | inhibition [9]: inactive; inhibition [10]: inactive; inhibition [8]: 4%; inhibition [11]: 40 to 50% |
| – | 90.2% | Cc1cc(Cl)cc2c1NC(c1c[nH]nc1-c1ccccc1)NC2=O (stereo not given) | IC50 [4]: 5.1 µM; inhibition [3]: 46.4%; inhibition [6]: 27%; inhibition [7]: Active |
| – | 51% | Cc1cc(Cl)cc2c1NC(c1c[nH]nc1-c1ccc(Br)cc1)NC2=O (stereo not given) | – |

Source: ChEMBL document CHEMBL4152243, “Design, synthesis and biological activities of 2,3-dihydroquinazolin-4(1H)-one derivatives as TRPM2 inhibitors” (Eur J Med Chem, 2018)
